Data from ChEMBL document CHEMBL4270599, “Synthesis of a 3'-C-ethynyl-β-d-ribofuranose purine nucleoside library: Discovery of C7-deazapurine analogs as potent antiproliferative nucleosides” (Eur J Med Chem, 2018).

Key:
[1] = system: HOP-92; assay: Cytotoxicity against human HOP92 cells after 48 hrs by SRB assay; type: functional; conditions: HOP-92, 48 h; for GI50: read-out: GI50; for CC50: read-out: LC50 (the source's name); for TGI: read-out: TGI
[2] = system: NCI-H460; assay: Cytotoxicity against human NCI-H460 cells after 48 hrs by SRB assay; type: functional; conditions: NCI-H460, 48 h; for TGI: read-out: TGI
[3] = system: SF-295; assay: Cytotoxicity against human SF295 cells after 48 hrs by SRB assay; type: functional; conditions: SF-295, 48 h; for GI50: read-out: GI50; for CC50: read-out: LC50 (the source's name); for TGI: read-out: TGI
[4] = system: NCI/ADR-RES; assay: Cytotoxicity against human NCI-ADR-RES cells after 48 hrs by SRB assay; type: functional; conditions: for GI50: read-out: GI50; for CC50: read-out: pLC50 (the source's name) (converted)
[5] = system: HOP-92; assay: Growth inhibition of human HOP92 cells assessed as cell growth at 10^-8 M incubated for 48 hrs by sulforhodamine B assay relative to control; type: functional; conditions: HOP-92, 48 h, read-out: Activity
[6] = system: HCT-116; assay: Growth inhibition of human HCT116 cells assessed as cell growth at 10^-8 M incubated for 48 hrs by sulforhodamine B assay relative to control; type: functional; conditions: HCT-116, 48 h, read-out: Activity
[7] = system: HCT-15; assay: Growth inhibition of human HCT15 cells assessed as cell growth at 10^-8 M incubated for 48 hrs by sulforhodamine B assay relative to control; type: functional; conditions: HCT-15, 48 h, read-out: Activity
[8] = system: SF-295; assay: Growth inhibition of human SF295 cells assessed as cell growth at 10^-8 M incubated for 48 hrs by sulforhodamine B assay relative to control; type: functional; conditions: SF-295, 48 h, read-out: Activity
[9] = system: U-251; assay: Growth inhibition of human U251 cells assessed as cell growth at 10^-8 M incubated for 48 hrs by sulforhodamine B assay relative to control; type: functional; conditions: U-251, 48 h, read-out: Activity
[10] = system: LOX IMVI; assay: Growth inhibition of human LOXIMVI cells assessed as cell growth at 10^-8 M incubated for 48 hrs by sulforhodamine B assay relative to control; type: functional; conditions: read-out: Activity
[11] = system: Malme-3M; assay: Growth inhibition of human MALME-3M cells assessed as cell growth at 10^-8 M incubated for 48 hrs by sulforhodamine B assay relative to control; type: functional; conditions: read-out: Activity
[12] = system: UACC-257; assay: Growth inhibition of human UACC257 cells assessed as cell growth at 10^-8 M incubated for 48 hrs by sulforhodamine B assay relative to control; type: functional; conditions: UACC-257, 48 h, read-out: Activity
[13] = system: HOP-92; assay: Growth inhibition of human HOP92 cells assessed as cell growth at 10^-7 M incubated for 48 hrs by sulforhodamine B assay relative to control; type: functional; conditions: HOP-92, 48 h, read-out: Activity
[14] = system: NCI-H522; assay: Growth inhibition of human NCI-H522 cells assessed as cell growth at 10^-7 M incubated for 48 hrs by sulforhodamine B assay relative to control; type: functional; conditions: NCI-H522, 48 h, read-out: Activity
[15] = system: CCRF-CEM; assay: Growth inhibition of human CCRF-CEM cells assessed as cell growth at 10^-6 M incubated for 48 hrs by sulforhodamine B assay relative to control; type: functional; conditions: read-out: Activity
[16] = system: HOP-92; assay: Growth inhibition of human HOP92 cells assessed as cell growth at 10^-6 M incubated for 48 hrs by sulforhodamine B assay relative to control; type: functional; conditions: HOP-92, 48 h, read-out: Activity
[17] = system: HCT-15; assay: Growth inhibition of human HCT15 cells assessed as cell growth at 10^-6 M incubated for 48 hrs by sulforhodamine B assay relative to control; type: functional; conditions: HCT-15, 48 h, read-out: Activity
[18] = system: KM12; assay: Growth inhibition of human KM12 cells assessed as cell growth at 10^-6 M incubated for 48 hrs by sulforhodamine B assay relative to control; type: functional; conditions: KM12, 48 h, read-out: Activity
[19] = system: SW-620; assay: Growth inhibition of human SW620 cells assessed as cell growth at 10^-6 M incubated for 48 hrs by sulforhodamine B assay relative to control; type: functional; conditions: SW-620, 48 h, read-out: Activity
[20] = system: SK-MEL-28; assay: Growth inhibition of human SK-MEL-28 cells assessed as cell growth at 10^-6 M incubated for 48 hrs by sulforhodamine B assay relative to control; type: functional; conditions: SK-MEL-28, 48 h, read-out: Activity
[21] = system: UACC-257; assay: Growth inhibition of human UACC257 cells assessed as cell growth at 10^-6 M incubated for 48 hrs by sulforhodamine B assay relative to control; type: functional; conditions: UACC-257, 48 h, read-out: Activity
[22] = system: A498; assay: Growth inhibition of human A498 cells assessed as cell growth at 10^-6 M incubated for 48 hrs by sulforhodamine B assay relative to control; type: functional; conditions: A498, 48 h, read-out: Activity
[23] = system: HCT-15; assay: Growth inhibition of human HCT15 cells assessed as cell growth at 10^-4 M incubated for 48 hrs by sulforhodamine B assay relative to control; type: functional; conditions: HCT-15, 48 h, read-out: Activity
[24] = system: HUVEC; assay: Antiproliferative activity against HUVEC cells after 4 days by Coulter counter method; type: cell-based; conditions: Homo sapiens, 96 h
Summary of the method: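 Primary HUVEC, primary HMVEC-d and the HMEC-1 line seeded at 20,000 cells/well in gelatin-coated plates in EC growth medium (EGM2). After overnight incubation, 5-fold compound dilutions added. Cells proliferated four days with compound, then trypsinized and counted by Coulter counter to derive IC₅₀.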

[25] = system: M14; assay: Growth inhibition of human M14 cells assessed as cell growth at 10^-6 M incubated for 48 hrs by sulforhodamine B assay relative to control; type: functional; conditions: M14, 48 h, read-out: Activity
[26] = system: HL-60(TB); assay: Growth inhibition of human HL-60(TB) cells assessed as cell growth at 10^-5 M incubated for 48 hrs by sulforhodamine B assay relative to control; type: functional; conditions: HL-60, 48 h, read-out: Activity
[27] = system: NCI-H322M; assay: Growth inhibition of human NCI-H322M cells assessed as cell growth at 10^-5 M incubated for 48 hrs by sulforhodamine B assay relative to control; type: functional; conditions: read-out: Activity
[28] = system: NCI/ADR-RES; assay: Growth inhibition of human NCI/ADR-RES cells assessed as cell growth at 10^-5 M incubated for 48 hrs by sulforhodamine B assay relative to control; type: functional; conditions: read-out: Activity

Row | Structure (SMILES) | GI50 [1] | CC50 [1] | TGI [1] | TGI [2] | GI50 [3] | CC50 [3] | TGI [3] | GI50 [4] | TGI ([4]; read-out: TGI) | CC50 [4] | TGI ([4]; read-out: pTGI (converted)) | growth at 0.01 µM [5] | growth at 0.01 µM [6] | growth at 0.01 µM [7] | growth at 0.01 µM [8] | growth at 0.01 µM [9] | growth at 0.01 µM [10] | growth at 0.01 µM [11] | growth at 0.01 µM [12] | growth at 0.1 µM [13] | also measured
1 | C#C[C@@]1(O)[C@@H](CO)O[C@@H](n2cc(Cl)c3c(N)ncnc32)[C@@H]1O | 433 to 476 nM | > 100000 nM | 3330 to 3740 nM | 226 to 753 nM | 202 to 298 nM | > 100000 nM | 1900 to 3200 nM | 50.6 to 54.6 nM | 777 nM | > 100000 nM | 776 nM | 90 to 97% | 67 to 73% | 78 to 80% | 82 to 92% | 47 to 66% | 70 to 84% | 93 to 100% | 87 to 100% | 90% | CC50 ([2]; read-out: pLC50 (the source's name) (converted)): > 100000 nM; growth at 0.1 µM [14]: 47 to 62%; growth at 1 µM [15]: 7%; growth at 1 µM [16]: 27 to 31%; growth at 1 µM [17]: 1%; growth at 1 µM [18]: 3 to 12%; growth at 1 µM [19]: 2 to 7%; growth at 1 µM [20]: 32 to 43%; growth at 1 µM [21]: 12 to 29%; growth at 1 µM [22]: -63%; growth at 100 µM [23]: 1%; IC50 [24]: 4.9 nM
2 | C#C[C@@]1(O)[C@@H](CO)O[C@@H](n2cc(Br)c3c(N)ncnc32)[C@@H]1O | 149 to 318 nM | > 100000 nM | 686 to 3130 nM | 1540 to 5270 nM | 189 to 466 nM | > 100000 nM | 4120 to 13700 nM | 45.1 to 65.9 nM | 1020 nM | > 100000 nM | 1020 nM | 90 to 94% | 83% | 80 to 84% | 90 to 96% | 57 to 87% | 76 to 94% | 100 to 102% | 87 to 100% | 63 to 78% | GI50 ([2]; read-out: GI50): 17.1 to 50 nM; CC50 ([2]; read-out: LC50 (the source's name)): > 100000 nM; growth at 0.1 µM [14]: 38 to 67%; growth at 1 µM [15]: 5 to 11%; growth at 1 µM [17]: 4 to 7%; growth at 1 µM [18]: 21 to 26%; growth at 1 µM [19]: 4 to 9%; growth at 1 µM [25]: 20 to 24%; growth at 1 µM [20]: 61 to 68%; growth at 1 µM [21]: 60 to 73%; growth at 10 µM [26]: -51%; growth at 10 µM [27]: -12%; growth at 100 µM [23]: 1 to 4%; IC50 [24]: 18 nM; growth at 10 µM [28]: -9%
